Measured values collected from several papers.
Lines come from different studies, so protocols differ.
Organism: Plasmodium falciparum
Effect on: parasite growth

With C[C@H]1[C@@H](O)O[C@@H]2O[C@@]3(C)CC[C@H]4[C@H](C)CC[C@@H]1[C@@]24OO3 the IC50 was 25.2 nM (3D7; 24 h, blood stage).
Cc1ccc(-c2ccc3ncc4c(c3c2)n(-c2cccc(C(F)(F)F)c2)c(=O)n4C)cn1 has an IC50 of less than 100 nM (resazurin; 3D7; gametocyte).
With COc1ccc2[nH]c(-c3ccc(Cc4ccc(OC(F)(F)F)cc4)cc3)c(C)c(=O)c2c1 the IC50 was greater than 350 nM (3D7; blood stage).
With CCN(CC)CCCC(C)Nc1ccnc2cc(Cl)ccc12 (stereo not drawn) the IC50 was 0.01 µg/mL (D6; 72 h, blood stage).
With O=C(Nc1c(F)cccc1C(=O)O)c1cccc(-c2ccccc2)c1 the IC50 was greater than 10000 nM (resazurin; NF54; 48 h, gametocyte).
For C[C@@H]1CC[C@H]2[C@@H](C)C(=O)O[C@@H]3O[C@@]4(C)CC[C@@H]1[C@]32OO4, the IC50 was 0.009 µg/mL (W2; drug-resistant strain, blood stage).
CCN(CC)CCCC(C)Nc1ccnc2cc(Cl)ccc12 (stereo not drawn) has an IC50 of 4.2 nM (NF54; blood stage).
NC(N)=Nc1ccc(-c2ccc(-c3ccc(N=C(N)N)c(Cl)c3)o2)cc1Cl gave an IC50 of 249 nM (SYBR Green; blood stage).
C[C@@]12CC[C@@H](O)[C@]3(C)C4=CC(=O)OCC4=C[C@@H](OC1=O)C23 (stereo partly drawn) has an IC50 of 0.67 µg/mL (W2; 72 h, drug-resistant strain, blood stage).
Fc1ccc(-c2nc3c(N4CCCN(CC5CC5)CC4)nccc3[nH]2)cc1F has an IC50 of 20 nM (NF54; blood stage).
For C#CCCCCCCCCCCCC(O)CC(O)CO (stereo not drawn), the IC50 was 32.5 µg/mL (W2; drug-resistant strain, blood stage).
CCN(CC)CCCC(C)Nc1ccnc2cc(Cl)ccc12 (stereo not drawn) gave an IC50 of 7.4 nM (ELISA; 3D7; blood stage).
NC1CCN(c2nc3cc(Cl)ccc3n2Cc2ccccc2)CC1 gave an IC50 of 22 nM (NF54; blood stage).
N=C(N)c1ccc(OCCCCCOc2ccc(C(=N)N)cc2)cc1 gave an IC50 of 5.6 nM (SYBR Green; blood stage).
The IC50 of CS(=O)(=O)c1ccc2c(c1)nc(C1CCNCC1)n2Cc1ccccc1 is reported as greater than 10000 nM (NF54; blood stage).
CCOc1ccc(-c2nc(CNCCc3ccc(F)cc3)cs2)cc1 has an IC50 of 17100 nM (SYBR Green; blood stage).
For O=C(Nc1ccc(F)cc1C(=O)O)c1ccc(-c2ccccc2)cc1, the IC50 was greater than 10000 nM (NF54; 48 h, blood stage).
C#CCCCCCCCCC=CCC(O)CC(O)CO (stereo not drawn) gave an IC50 of greater than 47.6 µg/mL (W2; drug-resistant strain, blood stage).
N=C(N)NCCCCC(=O)Nc1cc(C(F)(F)F)cc(NC(=O)c2cc(C(=O)Nc3cc(C(F)(F)F)cc(NC(=O)CCCCNC(=N)N)c3O[C@@H]3CCNC3)ncn2)c1O[C@@H]1CCNC1 gave an IC50 of 670 nM (SYBR Green; blood stage).
With COC1=CC(c2ccc[nH]2)=NC1=Cc1ccc(CCCCCCCCCCO)[nH]1 the IC50 was 108 nM (D6; blood stage).
For Cc1ccc(C(=O)Nc2ccc(S(=O)(=O)O)c3cc(S(=O)(=O)O)cc(S(=O)(=O)O)c23)cc1NC(=O)c1cccc(NC(=O)Nc2cccc(C(=O)Nc3cc(C(=O)Nc4ccc(S(=O)(=O)O)c5cc(S(=O)(=O)O)cc(S(=O)(=O)O)c45)ccc3C)c2)c1, the IC50 was greater than 100000 nM (SYBR Green; blood stage).
The IC50 of CCN(CC)CCCC(C)Nc1ccnc2cc(Cl)ccc12 (stereo not drawn) is reported as 10 nM (D6; blood stage).
For O=C(Nc1cc(F)ccc1C(=O)O)c1ccc(-c2ccccc2)cc1, the IC50 was greater than 10000 nM (NF54; 48 h, blood stage).
The IC50 of COC1=CC(c2ccco2)=NC1=Cc1ccc(CCCCCCCCCC(C)O)[nH]1 (stereo not drawn) is reported as greater than 2500 nM (D6; blood stage).
The IC50 of Clc1ccc2c(c1)nc(NCCNCc1ccncc1)n2Cc1ccccc1 is reported as 2280 nM (NF54; blood stage).
For CC(C)Cn1c(=O)n(C)c(=O)c2c(-c3cncn3C)n(Cc3cccc4ccccc34)nc21, the IC50 was 4820 nM (SYBR Green; blood stage).
With Clc1ccc2c(nc(N3CCNCC3)n2Cc2ccccc2)c1-c1ccccc1 the IC50 was 3650 nM (NF54; blood stage).
For CCN(CC)CCCC(C)Nc1ccnc2cc(Cl)ccc12 (stereo not drawn), the IC50 was 206 nM (LDH).
The IC50 of C[C@@H]1CC[C@H]2[C@@H](C)C(=O)O[C@@H]3O[C@@]4(C)CC[C@@H]1[C@]32OO4 is reported as 0.0047 µg/mL (D6; 72 h, blood stage).
With C/C=C/C=C/C=C/c1c(O)cc(CC=C(C)C)c(O)c1C=O the IC50 was 1.8 µg/mL (D6; 72 h, blood stage).
For CC[C@@H](C)[C@H]1O[C@@H](c2c(O)c(-c3ccccc3)cn(O)c2=O)[C@H](C)C[C@@H]1C, the IC50 was 0.33 µg/mL (D6; 72 h, blood stage).
The IC50 of COc1cc(NC(C)CCCNCOC(=O)NCCCC(C)Nc2cc(OC)cc3cccnc23)c2ncccc2c1.Cl.Cl (stereo not drawn) is reported as 2.7 µg/mL (W2; drug-resistant strain, blood stage).
With CN1CCC(NCc2cccc(-c3ccc(S(=O)(=O)NCc4ccccc4)cc3)c2)CC1 the IC50 was 593 nM (SYBR Green; blood stage).
Clc1ccc2c(nc(N3CCNCC3)n2Cc2ccccc2)c1Br has an IC50 of 71 nM (NF54; blood stage).
The IC50 of Cc1ccc2c(c1C)NC(=O)[C@]21NN=C(c2ccccc2)S1 is reported as 960 nM (SYBR Green; blood stage).
For NCCCCNc1nc2cc(Cl)ccc2n1Cc1ccccc1, the IC50 was 1340 nM (NF54; blood stage).
O=C(O)c1ccc(F)cc1NC(=O)c1ccccc1-c1ccccc1 gave an IC50 of greater than 10000 nM (resazurin; NF54; 48 h, gametocyte).
For FC(F)(F)c1ccc2c(c1)nc(N1CCNCC1)n2Cc1ccccc1, the IC50 was 310 nM (NF54; blood stage).
CCCCCCCCCCCCCC(O)CC(O)CO (stereo not drawn) has an IC50 of 40.8 µg/mL (W2; drug-resistant strain, blood stage).
